Laboratory results from ChEMBL document CHEMBL3860025, “Antiproliferative and Anti-inflammatory Withanolides from Physalis angulata” (J Nat Prod, 2016).

Legend:
[1] = Antiproliferative activity against human C4-2B cells assessed as inhibition of cell viability after 48 hrs by MTT reduction assay; assay type: functional, cell-based; conditions: LNCaP C4-2B
In short: (§1)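 Cells grown in RPMI-1640 or EMEM with 10% FBS at 37 °C under 5% CO2. Seeded at 1 × 10^4 cells/well for 12 h, then exposed to a range of compound concentrations for 48 h. Viability read by MTT reduction. 5-Fluorouracil was the positive control. Each assay was repeated three times, and IC50 reported as mean ± SD.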

[2] = Antiproliferative activity against human 22Rv1 cells assessed as inhibition of cell viability after 48 hrs by MTT reduction assay; assay type: functional, cell-based, CWR22R; conditions: 22Rv1, 48 h; in short: as §1
[3] = Antiproliferative activity against human 786-0 cells assessed as inhibition of cell viability after 48 hrs by MTT reduction assay; assay type: functional, cell-based; conditions: 786-0, 48 h; in short: as §1
[4] = Antiproliferative activity against human A498 cells assessed as inhibition of cell viability after 48 hrs by MTT reduction assay; assay type: functional, cell-based; conditions: A498, 48 h; in short: as §1
[5] = Antiproliferative activity against human ACHN cells assessed as inhibition of cell viability after 48 hrs by MTT reduction assay; assay type: functional, cell-based; in short: as §1
[6] = Antiproliferative activity against human A375-S2 cells assessed as inhibition of cell viability after 48 hrs by MTT reduction assay; assay type: functional, cell-based; conditions: A375-S2, 48 h; in short: as §1
[7] = Antiinflammatory activity in mouse RAW264.7 cells assessed as inhibition of LPS-induced nitric oxide production after 24 hrs by Griess assay; assay type: functional, cell-based; conditions: RAW264.7, 24 h
In short: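 RAW 264.7 macrophages seeded at 1 × 10^6 cells/well, then incubated 24 h at 37 °C with LPS (1 μg/mL), with or without test compounds. NO measured by Griess reagent (0.1% N-(1-naphthyl)ethylenediamine plus 1% sulfanilamide in 5% H3PO4), absorbance at 540 nm. NO concentration and inhibition rate calculated from a standard curve. Hydrocortisone served as positive control.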

Compound | IC50 [7] [µM] | IC50 [1] [µM] | IC50 [2] [µM] | IC50 [3] [µM] | IC50 [4] [µM] | IC50 [5] [µM] | IC50 [6] [µM]
CC(=O)O[C@H]1C=C([C@H](C)[C@H]2CC(C)=C(C)C(=O)O2)[C@@]2(C)CC[C@H]3[C@@H](C[C@@H](O)[C@@]4(O)C[C@@H](O)CC(=O)[C@]34C)[C@@]12O | > 100 | > 10 | > 10 | > 10 | > 10 | > 10 | > 10
CC(=O)O[C@H]1[C@@H]2O[C@]2([C@H](C)[C@H]2CC(C)=C(C)C(=O)O2)[C@@]2(C)CC[C@H]3[C@@H](C[C@@H](O)[C@@]4(O)CC=CC(=O)[C@]34C)[C@@]12O | 59.5 | > 10 | > 10 | > 10 | > 10 | > 10 | > 10
CC(=O)O[C@H]1C[C@@](O)([C@H](C)[C@H]2CC(C)=C(C)C(=O)O2)[C@@]2(C)CC[C@H]3[C@@H](C[C@@H](O)[C@@]4(O)CC=CC(=O)[C@]34C)[C@@]12O | > 100 | > 10 | > 10 | > 10 | > 10 | > 10 | > 10
CC(=O)O[C@H]1C[C@H]([C@H](C)[C@H]2CC(C)=C(C)C(=O)O2)[C@@]2(C)CC[C@H]3[C@@H](C[C@@H](O)[C@@]4(O)CC=CC(=O)[C@]34C)[C@@]12O | 43.8 | > 10 | > 10 | > 10 | > 10 | > 10 | > 10
CC(=O)O[C@H]1C[C@H]([C@H](C)[C@H]2CC(C)=C(C)C(=O)O2)[C@@]2(C)CC[C@H]3[C@@H](C[C@H]4O[C@]45CC=CC(=O)[C@]35C)[C@@]12O | 1.36 | 0.49 | 0.9 | 0.39 | 0.71 | 0.73 | 7.43
CO[C@]12CC=CC(=O)[C@]1(C)[C@H]1CC[C@]3(C)C([C@H](C)[C@H]4CC(C)=C(C)C(=O)O4)=C[C@H](OC(C)=O)[C@]3(O)[C@@H]1C[C@H]2O | 44.6 | > 10 | > 10 | > 10 | > 10 | > 10 | > 10

Now from value to molecule, other results behind:

IC50 [7] [µM] | Compound | IC50 [1] [µM] | IC50 [2] [µM] | IC50 [3] [µM] | IC50 [4] [µM] | IC50 [5] [µM] | IC50 [6] [µM]
11.2 | CC1=C(C)C(=O)O[C@@H]([C@@H](C)C2=C[C@@H]3O[C@@H](C)O[C@@]34[C@@H]3C[C@@H](O)[C@@]5(O)CC=CC(=O)[C@]5(C)[C@H]3CC[C@]24C)C1 | > 10 | > 10 | > 10 | > 10 | > 10 | > 10
25.9 | CC1=C(C)C(=O)O[C@@H]([C@]2(C)OC(=O)[C@]34CC[C@H]5[C@@H](CC=C6CC=CC(=O)[C@@]65C)[C@@](O)(O3)[C@@H](O)C[C@H]24)C1 | > 10 | > 10 | > 10 | > 10 | > 10 | > 10
18.7 | CO[C@@H]1C=C([C@H](C)[C@H]2CC(C)=C(C)C(=O)O2)[C@@]2(C)CC[C@H]3[C@@H](C[C@@H](O)[C@@]4(O)CC=CC(=O)[C@]34C)[C@@]12O | > 10 | > 10 | > 10 | > 10 | > 10 | > 10
